Data: ChEMBL document CHEMBL1833917, “Antimalarial activity of physalins B, D, F, and G” (J Nat Prod, 2011)
Calls of active or inactive are those of the source. The rule behind the calls is not given here.

Legend:
Plasmodium falciparum = test: Antimalarial activity against chloroquine-resistant and mefloquine-sensitive Plasmodium falciparum W2 infected in human O-positive erythrocytes assessed as inhibition of parasite growth by [3H]hypoxanthine incorporation assay; type: functional, organism-based
Outline: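 Compounds were tested at several concentrations, diluted in 4% DMSO/RPMI without hypoxanthine, with mefloquine as control. Growth was measured by 3H-hypoxanthine uptake versus untreated wells. Triplicate, means ± SD of three independent experiments.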

[1] = Cytotoxicity against BALB/c mouse splenocytes assessed as [3H]thymidine incorporation after 24 hrs by beta counting; type: cell-based, Splenocyte; conditions: read-out: LC50
Outline: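 BALB/c splenocytes, 6 × 10^5 cells/well, in DMEM + 10% FCS + 50 μg/mL gentamycin. Compounds were tested at five concentrations in triplicate. 3H-thymidine (1 μCi/well) was added, followed by 24 h at 37 °C, 5% CO2, then β-counting. Cytotoxicity was taken relative to untreated cultures and LC50 derived. Means ± SD of three experiments.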

[2] = Selectivity index, ratio of LC50 for mouse splenocytes to IC50 for chloroquine-resistant and mefloquine-sensitive Plasmodium falciparum W2
Outline: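 SI = splenocyte LC50 (3H-thymidine assay) divided by W2 P. falciparum IC50 (3H-hypoxanthine assay), each from three independent experiments.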

Plasmodium berghei [3] = test: Antimalarial activity against Plasmodium berghei NK65 infected in mouse assessed as reduction of parasitemia level at 50 to 100 mg/kg, ip qd for 4 days measured on day 8 postinfection by optical microscopy analysis; type: functional; set-up: scale not given: the % may be the effect or the level left; conditions: dose mg/kg 50-100; route intraperitoneal
Outline: (§1)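 Male Swiss mice (5-week-old, SPF), groups of five, infected with P. berghei NK65 (line kept by weekly ip blood passage of 10^6 infected RBC). Dosing ip, 200 μL, daily for four consecutive days from the first day of infection, in saline + 10% DMSO. Comparators were chloroquine 50 mg/kg and 10% DMSO/saline mock. Survival was monitored to day 24.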

Plasmodium berghei [4] = test: Antimalarial activity against Plasmodium berghei NK65 infected in mouse assessed as reduction of host mortality at 100 mg/kg, ip qd for 4 days measured on day 24 postinfection; type: functional; set-up: scale not given: the % may be the effect or the level left; conditions: route intraperitoneal; outline: as §1
Plasmodium berghei [5] = test: Antimalarial activity against Plasmodium berghei NK65 infected in mouse assessed as reduction of parasitemia level at 50 to 100 mg/kg, ip qd for 4 days by optical microscopy analysis; type: functional, organism-based; outline: as §1
Plasmodium berghei [6] = test: Antimalarial activity against Plasmodium berghei NK65 infected in mouse assessed as reduction of host mortality at 50 to 100 mg/kg, ip qd for 4 days measured on day 7; type: functional, organism-based; outline: as §1
Plasmodium berghei [7] = test: Antimalarial activity against Plasmodium berghei NK65 infected in mouse assessed as reduction of parasitemia level at 50 mg/kg, ip qd for 4 days by optical microscopy analysis; type: functional, organism-based; set-up: dose 50 mg/kg
Outline: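 Male SPF Swiss mice, 5 weeks old, infected with P. berghei NK65 (line kept by weekly ip blood passage of 10^6 infected RBC). Groups of five were dosed ip daily for 4 days from the first day of infection, in 200 μL saline plus 10% DMSO. Chloroquine 50 mg/kg and vehicle served as controls. Parasitemia was counted by microscopy on methanol-fixed, fast-panoptic-stained blood smears on days 4–8. Reduction was calculated versus vehicle. Two replicate experiments were run.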

Structure (SMILES): C[C@@]12C[C@H]3OC(=O)[C@@H]1CO[C@@]14O[C@]5([C@H]2C1=O)[C@@](O)(CC[C@H]1[C@H]4C[C@@H](O)[C@@]2(O)CC=CC(=O)[C@]12C)C(=O)O[C@@]35C [PHYSALIN D]
- IC50 (Plasmodium falciparum): 55 µM
- CC50 at 24 h [1]: 570 µM
- Ratio LC50/IC50 [2]: 10.4
- Activity (Plasmodium berghei [3]): 65%
- Activity (Plasmodium berghei [4]): 25%

Structure (SMILES): C[C@]12C(=O)C=CCC1=CC[C@@H]1[C@@H]2CC[C@]2(O)C(=O)O[C@@]3(C)[C@H]4C[C@]5(C)[C@@H](CO[C@@]16O[C@@]32[C@H]5C6=O)C(=O)O4 [PHYSALIN B]
- IC50 (Plasmodium falciparum): 2.8 µM
- CC50 at 24 h [1]: 33.9 µM
- Ratio LC50/IC50 [2]: 12.3

Structure (SMILES): C[C@@]12C[C@H]3OC(=O)[C@@H]1CO[C@]14O[C@]5([C@H]2C1=O)[C@@](O)(CC[C@H]1[C@H]4C[C@H]2O[C@]24CC=CC(=O)[C@]14C)C(=O)O[C@@]35C [PHYSALIN F]
- IC50 (Plasmodium falciparum): 2.2 µM
- CC50 at 24 h [1]: 13.3 µM
- Ratio LC50/IC50 [2]: 5.94
- Activity (Plasmodium berghei [5]): inactive
- Activity (Plasmodium berghei [6]): Active

Structure (SMILES): CCN(CC)CCCC(C)Nc1ccnc2cc(Cl)ccc12 (centres undefined)
- Activity (Plasmodium berghei [7]): Active

Structure (SMILES): C[C@]12C(=O)C=CC=C1[C@@H](O)C[C@@H]1[C@@H]2CC[C@@]2(O)C(=O)O[C@@]3(C)[C@H]4C[C@]5(C)[C@@H](CO[C@@]16O[C@]23[C@H]5C6=O)C(=O)O4 [PHYSALIN G]
- IC50 (Plasmodium falciparum): 6.7 µM
- CC50 at 24 h [1]: 37.5 µM
- Ratio LC50/IC50 [2]: 5.6

Structure (SMILES): OC(c1cc(C(F)(F)F)nc2c(C(F)(F)F)cccc12)C1CCCCN1 (centres undefined) [MEFLOQUINE]
- CC50 at 24 h [1]: 9.5 µM
- Ratio LC50/IC50 [2]: 238
